Compound activity as filed in PubChem BioAssay.
Mcl1 Bid PPI = Mcl-1/Bid binding inhibitors, primary screen, biochemical, TR-FRET, 1536-well. inhibition, % at 21.7 µM. AID 1021, 2008. Induced myeloid leukemia cell differentiation protein Mcl-1 (Homo sapiens), Q07820. 0.97% of 220,000 active. TR-FRET Mcl-1/Bid-Dy647 peptide binding;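 active = compounds that cut the binding signal by more than half at the single screening dose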;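 also: His-tagged Mcl-1 with europium anti-His antibody binding Bid BH3 peptide; 0% = Mcl-1 plus peptide wells and 100% = peptide-only wells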
Target sequence (Q07820 whole entry, looked up): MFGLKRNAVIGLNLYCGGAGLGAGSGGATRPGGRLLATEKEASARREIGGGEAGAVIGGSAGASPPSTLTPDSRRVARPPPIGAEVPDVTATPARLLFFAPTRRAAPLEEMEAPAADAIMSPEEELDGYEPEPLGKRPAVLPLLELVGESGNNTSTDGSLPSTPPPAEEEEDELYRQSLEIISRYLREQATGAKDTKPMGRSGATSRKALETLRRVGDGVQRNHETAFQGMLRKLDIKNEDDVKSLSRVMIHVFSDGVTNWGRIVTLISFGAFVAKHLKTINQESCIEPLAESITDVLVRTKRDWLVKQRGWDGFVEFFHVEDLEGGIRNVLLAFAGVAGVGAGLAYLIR
MCL1-BIM inh = inhibitors of MCL1 binding to BIM-BH3, primary screen, biochemical, fluorescence polarization; Induced myeloid leukemia cell differentiation protein Mcl-1 (Homo sapiens), Q07820; GST-MCL1 / FITC-Bim-BH3 fluorescence polarization; inhibition, % at 10.9 µM; 0.68% of 320,000 active; AID 2057, 2009;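 active = inhibition above the mean inhibition of all tested compounds plus 3 SD, set per campaign, cut at about 40% in these data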;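 also: 0% = DMSO wells and 100% = unlabeled Bim-BH3 peptide control; higher means more loss of mP so more displacement of Bim peptide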
Mcl1 Noxa PPI = Mcl-1/Noxa binding inhibitors, primary screen, biochemical, TR-FRET, 1536-well; TR-FRET Mcl-1/Noxa peptide binding, 2 h; inhibition, % at 21.7 µM; 1.5% of 220,000 active; AID 1022, 2008; Induced myeloid leukemia cell differentiation protein Mcl-1 (Homo sapiens), Q07820;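 active = compounds that cut the protein-peptide binding signal by more than 50% relative to plate controls in a single-dose test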;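 also: His-tagged Mcl-1 with rhodamine Noxa BH3 peptide and terbium anti-His antibody; 0% = Mcl-1 plus Noxa peptide wells and 100% = peptide-only wells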
RBBP9 inh = human RBBP9 inhibitors, primary screen, biochemical, fluorescence polarization, FP-Rh probe, HTS; inhibition, % at 7.94 µM; 0.2% of 220,000 active; recombinant RBBP9; Serine hydrolase RBBP9 (Homo sapiens), O75884;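 active = inhibition above the campaign mean of all tested compounds plus 3 SD, cut at about 14% in these data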;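 also: plate controls were DMSO wells with RBBP9 for no effect and wells lacking RBBP9 protein for full effect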
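System: RBBP9 protein / Buffer or medium: Tris/NaCl buffer pH 8.0 with 0.1% Pluronic / Probe or stimulus: Serine-hydrolase probe FP-Rh, 375 nM pre-mixing / Dosing: 7.94 µM single dose, 0.794% DMSO / Times: enzyme-compound preincubation 30 min, then probe labeling 45 min, 25 °C / Technique: fluorescence polarization (mP), excitation 525 nm, emission 598 nm / Replication: singlicate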
Bim-Mcl-1 = inhibitors of Bim peptide binding to Mcl-1, primary screen, biochemical, bead-based flow cytometry, multiplex | inhibition, % at 10 µM | 0.1% of 190,000 active | AID 1009, 2008 | Bim peptide-Mcl-1 binding | Induced myeloid leukemia cell differentiation protein Mcl-1 (Homo sapiens), Q07820; in the data active = inhibition above about 40%;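 also: 0% = no compound tracer wells and 100% = peptide blocker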
EBV gp42 block = Epstein-Barr virus gp42 inhibitors, primary screen, biochemical, uHTS, fluorescence polarization; inhibition, % (tested at 21.74 µM); Fluorescence polarization binding assay, mP read-out; 0.42% of 220,000 active; Glycoprotein 42 (Epstein-Barr virus (strain AG876)), Q1HVG2; in the data active = inhibition above about 50%
Active calls of the source: *; · = not tested or not shown; ! = not active in a repeat. In the library only some 2.2% were active in any assay of this set; here they are far more common.

SMILES	Mcl1 Bid PPI	MCL1-BIM inh	Mcl1 Noxa PPI	RBBP9 inh	Bim-Mcl-1	EBV gp42 block
CCCn1ncc(CN2CCN(Cc3ccc(C)o3)C(CCO)C2)c1C (configuration not stated)	-79.8	-1.5	-18.3	-8.4	·	-1.6
O=C(Nc1ccccc1)Nc1ccc2ocnc2c1	-22.0	-2.5	-0.8	-2.5	1.0	2.8
Cc1cccc(/C=C2\Oc3cc(OS(C)(=O)=O)ccc3C2=O)c1	-15.6	6.8	11.7	-7.9	-4.0	2.4
CCC(=O)N(Cc1ccco1)c1nc(C(=O)Nc2ccc(Cl)cc2)c(C)s1	-6.5	-21.8	1.4	-17.1	-1.0	-17.5
Cc1ccc(-c2c[n+](Cc3ccc(Cl)c(Cl)c3)c3n2CCC3)cc1	-0.7	0.9	-19.0	-5.8	-3.0	-17.2
COc1ccc(NC(=O)COc2ncnc3ccccc23)cc1S(=O)(=O)N1CCOCC1	-18.2	0.3	-10.8	-6.0	41.0*	-9.2
CCCn1c(SCC(=O)NCCc2ccccc2)nnc1C(C)C	-8.9	-7.2	2.7	-7.2	·	-20.2
CC(O)CN(CCC(N)=O)CCC(N)=O (configuration not stated)	52.4*	-0.2	14.8	0.3	-1.0	-9.7
O=[N+]([O-])c1cc(Cl)cc(/C=N/NC(=S)Nc2ccc(S(=O)(=O)N3CCOCC3)cc2)c1O	67.3*	31.0	85.4*	6.4	·	5.8
Cc1nnc(N2CCN(c3ccccc3)CC2)c2nn(-c3ccccc3F)c(C)c12	·	·	·	-7.6	·	·
COc1ccccc1NC(=O)NC1CCS(=O)(=O)C1 (configuration not stated)	·	2.6	·	·	·	·
COc1ccc2nc(C)cc(SCC(=O)N/N=C/c3ccc(O)c(O)c3)c2c1	-32.4	26.6	54.2*	-13.2	16.0	16.8
Cc1ccccc1NC(=O)COC(=O)c1cc[n+]([O-])cc1	·	-5.3	·	·	·	·
CC(C)C[C@H](NC(=O)C1CCN(S(=O)(=O)c2ccccc2)CC1)C(=O)NCc1ccncc1	·	3.9	·	·	·	·
Cc1ccc(S(=O)(=O)C(CCC(=O)N2CCOCC2)S(=O)(=O)c2ccc(C)cc2)cc1	-15.3	11.8	99.8*	-0.9	1.0	-5.3
Fc1ccccc1N1CCN(C2CCCN(Cc3cccc(C(F)(F)F)c3)C2)CC1 (configuration not stated)	·	13.4	·	·	·	·
Cc1cccc(-c2n[nH]c(=S)n2/N=C/c2ccc(C)s2)c1	-32.9	-16.4	69.0*	-6.0	4.0	4.5
COC(=O)CCC(=O)OC1(C)C(=O)C2=CN(Cc3ccco3)C(c3ccc(OC)cc3)=CC2=C(Br)C1=O (configuration not stated)	·	49.4*	·	·	·	·
O=C(N/N=C/c1cccc(F)c1)c1c(O)c2ccccc2[nH]c1=O	50.7*	-5.2	64.2*	-4.6	5.0	3.5
COc1cc(CNc2ccc3[nH]c(=O)[nH]c3c2)cc(Cl)c1OCC(=O)NC(C)(C)C	-14.2	15.7	58.6*	4.4	3.0	7.6
Fc1ccccc1C(c1nnnn1C1CCCC1)N1CCN(Cc2ccccc2)CC1 (configuration not stated)	22.7	5.3	35.9	-8.4	2.0	85.0*
O=C1NC(=Nc2ccccc2)/C(=C/c2ccco2)S1	-32.5	46.7*	46.7	-1.0	-3.0	-8.2
O=C(Cc1sc(-c2ccccc2Cl)nc1-c1ccccc1)Nc1ccc(F)cc1	-1.8	0.2	-6.7	-1.4	0.0	-5.5
Cc1cc(C)cc(NC(=S)N(CCN(C)C)Cc2cccs2)c1	-39.8	7.8	6.0	-5.5	-1.0	8.2
Cc1ccc(Cl)cc1N1CCN(C(=O)CSc2ccsc2[N+](=O)[O-])CC1	-16.4	10.8	54.9*	-4.9	-8.0	-7.8
O=S(=O)(NN=C1CCCCCC1)c1ccccc1	·	5.9	·	·	·	·
